This is an account of results in ChEMBL document CHEMBL1154432, “Synthesis and pharmacological investigation of novel 4-(2-methylphenyl)-1-substituted-4H-[1,2,4]triazolo[4,3-a]quinazolin-5-ones as new class of H(1)-antihistaminic agents” (2008).

Experiment [1] relates to Mus musculus. In words: Sedative-hypnotic activity in Swiss Albino mouse assessed as CNS depression at 5 mg/kg, po after 1 hr. Type of experiment: functional. In a few lines: (§1)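 The basal motor activity score was recorded first. Compound was then given orally in 1% CMC, and scores were taken at 1, 2 and 3 h post-dose. % reduction in motor activity = [(A−B)/A]×100, with A the basal score and B the post-treatment score. Significance was tested by Student's t-test.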

The test system of experiment [2] is Mus musculus. In words: Sedative-hypnotic activity in Swiss Albino mouse assessed as CNS depression at 5 mg/kg, po after 3 hrs. Type of experiment: functional. In a few lines: as §1
Experiment [3] deals with Mus musculus. In words: Sedative-hypnotic activity in Swiss Albino mouse assessed as CNS depression at 5 mg/kg, po after 2 hrs. Format: functional. Put shortly: as §1
Experiment [4] relates to Cavia porcellus. In words: Antihistaminic activity against Dunkin-Hartley guinea pig assessed as protection against histamine-induced bronchospasm at 10 mg/kg, po. Format: functional. In a few lines:
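Male Dunkin Hartley guinea pigs (250–300 g), fasted 12 h, six per group. Dosed orally in 1% CMC, then challenged with histamine aerosol (0.2% aqueous histamine acid chloride) sprayed from a pocket nebulizer into a closed cage. Preconvulsion onset time was recorded, and animals stable beyond 6 min counted as protected. Mean preconvulsion time vs control expressed as % protection.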

Experiment [5] deals with Cavia porcellus. In words: Antihistaminic activity against Dunkin-Hartley guinea pig assessed as protection against histamine-induced bronchospasm at 10 mg/kg, po.

With `Cc1ccccc1-n1c(=O)c2ccccc2n2c(CCl)nnc12`, the Activity in the experiment on Mus musculus [1] was determined as 8%; in the experiment with Mus musculus [2], 4%; in the experiment on Mus musculus [3], 13%; with Cavia porcellus [4], 68.56%.
With `Cc1ccccc1-n1c(=O)c2ccccc2n2c(CN3CCCCC3)nnc12`, the Activity with Mus musculus [1] stood at 13%; with Mus musculus [2] it was 9%; with Mus musculus [3] it was 16%; in the experiment on Cavia porcellus [4], 69.47%.
For `Cc1ccccc1-n1c(=O)c2ccccc2n2c(N3CCOCC3)nnc12`, in that order: 10%, 10%, 15% and 70.33%.
The matching figures for `Cc1ccccc1-n1c(=O)c2ccccc2n2c(CN3CCNCC3)nnc12`: 12%, 9%, 13% and 70.7%.
Turning to `CCc1nnc2n(-c3ccccc3C)c(=O)c3ccccc3n12`, the Activity stood at 13% with Mus musculus [1], 9% in the experiment on Mus musculus [2], 14% with Mus musculus [3] and 70.78% in the experiment with Cavia porcellus [4].
For `Cc1ccccc1-n1c(=O)c2ccccc2n2cnnc12`, in that order: 9%, 5%, 11% and 69.87%.
`Cc1ccccc1-n1c(=O)c2ccccc2n2c(N3CCCC3)nnc12`: the Activity in the experiment on Mus musculus [1] worked out at 10%; with Mus musculus [2] it was 7%; with Mus musculus [3] it was 14%; in the experiment with Cavia porcellus [4], 68.81%.
Regarding `CN(C)CCC(c1ccc(Cl)cc1)c1ccccn1.O=C(O)/C=C\C(=O)O` (centres undefined) [CHLORPHENIRAMINE MALEATE], the Activity in the experiment on Mus musculus [1] came out at 37%; in the experiment with Mus musculus [2] it was 22%; with Mus musculus [3], 32%; in the experiment with Cavia porcellus [5], 71%.
For `Cc1ccccc1-n1c(=O)c2ccccc2n2c(CN3CCN(C)CC3)nnc12`, the Activity is 12% in the experiment on Mus musculus [1], 10% with Mus musculus [2], 18% in the experiment with Mus musculus [3] and 72.05% in the experiment with Cavia porcellus [4].
For `Cc1ccccc1-n1c(=O)c2ccccc2n2c(C)nnc12`, in that order: 11%, 8%, 14% and 72.45%.
For `CCCc1nnc2n(-c3ccccc3C)c(=O)c3ccccc3n12`, in that order: 13%, 8%, 17% and 69.47%.
